Measured values collected from several papers.
Protocols differ between the studies behind these lines. pEC50: −log10 of the molar value.

`C=CCNC(=S)NNC(=O)COc1ccc2c(C)c(CC)c(=O)oc2c1C` has a viability of 2.7% (MDA-MB-231; cell growth or viability, MTT; 1000 µg/mL).
`C=CCO/N=c1\cc2n(-c3ccc(Cl)cc3)c3ccccc3nc-2cc1Nc1ccc(Cl)cc1` has an MIC of 15 µM (Neisseria gonorrhoeae; microbial growth; ATCC49226).
`C[C@@H]1CC[C@@H]([C@](O)(CNCc2ccccc2)COCc2ccccc2)[C@H](OCc2ccccc2)C1` has an inhibition of 99.3% (MDA-MB-231; cell growth or viability, MTT; 30 µM, 72 h).
With `C=CC(=O)NC1CCN(c2ncc3ncnc(Nc4ccc(Oc5ccc6c(c5)ncn6C)c(C)c4)c3n2)CC1` the pEC50 was 5.28 (Panc 04.03; cell growth or viability).
`CO/N=c1\cc2n(-c3ccc(Cl)cc3)c3ccccc3nc-2cc1Nc1ccc(Cl)cc1` gave an MIC of 0.94 µM (Neisseria gonorrhoeae; microbial growth; ATCC49226).
`CCc1c(C)c2ccc(OCC(=O)NN=Cc3ccc([N+](=O)[O-])cc3)cc2oc1=O` has a viability of 13% (MDA-MB-231; cell growth or viability, MTT; 1000 µg/mL).
`O=C(O)CO/N=c1\cc2n(-c3ccc(Cl)cc3)c3ccccc3nc-2cc1Nc1ccc(Cl)cc1` gave an MIC of 1.88 µM (Neisseria gonorrhoeae; microbial growth; ATCC49226).
`C=C(C)[C@@H]1CC[C@@H](C)C[C@H]1OCc1ccccc1` gave an inhibition of 87% (MDA-MB-231; cell growth or viability, MTT; 30 µM, 72 h).
`O=C1C(Br)=C(Br)C(=O)c2ccccc21` gave an MIC of under 1.56 µg/mL (Lodderomyces parapsilosis; microbial growth, broth dilution; ATCC22019; 24 h).
For `C[C@H](NC(=O)CO/N=c1\cc2n(-c3ccc(Cl)cc3)c3ccccc3nc-2cc1Nc1ccc(Cl)cc1)C(=O)OC(C)(C)C`, the MIC was 3.75 µM (Neisseria gonorrhoeae; microbial growth; ATCC49226).
With `C=CCOc1ccc2c(C)c(CC)c(=O)oc2c1C` the viability was 3.1% (MDA-MB-231; cell growth or viability, MTT; 1000 µg/mL).
The GI50 of `Cc1c(C(=O)O)ccc2c3n(nc12)[C@@H]1[C@H](C3)N(CC2CC2)[C@@]2(C(=O)Nc3cc(Cl)ccc32)[C@H]1c1cccc(Cl)c1F` is reported as 0.021 µM (hTERT-RPE1; cell growth or viability, ATP luminescence; 72 h).
